ChEMBL document CHEMBL4000180, “Structure-Activity Relationships of Small Molecule Autotaxin Inhibitors with a Discrete Binding Mode” (J Med Chem, 2017)
Converted amounts (≈) assume the structure as drawn. The source made the active and inactive calls. The calls are words filed in the database; no cut-off is given here.

Columns and labels:
Autotaxin [1] = target: T1, Autotaxin (Homo sapiens, UniProt Q13822); test: Inhibition of human ATX expressed in HEK293 Flp-In cells using LPC as substrate measured every 30 sec for 90 mins by fluorescence assay; type: cell-based
Autotaxin [2] = target: T1, Autotaxin; test: Inhibition of recombinant human ATX using bisP-nitrophenyl phosphate as substrate measured after 30 mins
[3] = Lipophilicity, log D of the compound at pH 7.4 by chromatographic method; type: physicochemical; conditions: buffer
[4] = Kinetic aqueous solubility by CLND method; type: physicochemical; conditions: read-out: Kinetic_solubility
[5] = Apparent permeability of the compound at pH 7.4; type: physicochemical; conditions: not told
Autotaxin [6] = target: T1, Autotaxin; test: Inhibition of ATX in human MDA-MB-435S cells using lysophosphatidyl choline as substrate preincubated for 15 mins followed by substrate addition measured after 90 mins; type: cell-based
Autotaxin [7] = target: T1, Autotaxin; test: Noncompetitive inhibition of human ATX expressed in HEK293 Flp-in cells up to 800 nM using varying lysophosphatidyl choline substrate level by Lineweaver-Burk plot analysis; type: cell-based
Procedure, shortened: (§1)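 hATX from HEK293 Flp-In cells; choline release from LPC coupled to choline oxidase/HRP/homovanillic acid fluorescence in Tris pH 7.4 buffer with CaCl2 and Triton X-100. Activity measured across varying LPC concentrations at fixed inhibitor concentrations; mixed-inhibition model fitted to obtain alpha (near 1 taken as noncompetitive), with Lineweaver-Burk double-reciprocal plots for display.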

Autotaxin [8] = target: T1, Autotaxin; test: Inhibition of ATX (unknown origin) using lysophosphatidyl choline as substrate
Procedure, shortened: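 Human ATX produced in HEK293 Flp-In cells, 20 nM, incubated with 150 μM LPC(18:1) in 50 mM Tris pH 7.4, 0.01% Triton X-100, 50 mM CaCl2 with choline oxidase (1 U/ml), HRP (2 U/ml) and 2 mM homovanillic acid. Choline release read as HVA fluorescence, ex/em 320/450 nm, every 30 s for 90 min. Screen 400 nM–100 μM (n = 3); 10-point curves 0.3 nM–10 μM, n = 2.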

Autotaxin [9] = target: T1, Autotaxin; test: Noncompetitive inhibition of human ATX expressed in HEK293 Flp-in cells up to 11 nM using varying lysophosphatidyl choline substrate level by Lineweaver-Burk plot analysis; type: cell-based; procedure, shortened: as §1

SMILES: Cn1cc(-c2cccc(Sc3cccc(C(=O)O)n3)c2)cn1
- inhibition (Autotaxin [1]): inactive

SMILES: Cc1[nH]c2ccccc2c1Sc1cccc(C(=O)O)c1
- IC50 (Autotaxin [1]; read-out: IC50): > 30000 nM

SMILES: Cc1c(Sc2cccc(C(=O)O)n2)c2ccc(Cl)cc2n1C
- IC50 (Autotaxin [2]): > 4000 nM
- IC50 (Autotaxin [1]; read-out: IC50): 31 nM
- chromatographic logD [3]: 2.68
- solubility kinetic [4]: 300 µM (≈ 99.8 µg/mL)
- Papp [5]: 3.2 ×10⁻⁶ cm/s

SMILES: Cc1c(Sc2cccc(C(=O)O)c2)c2ccc(Cl)cc2n1C1CCCC1
- IC50 (Autotaxin [2]): > 4000 nM
- IC50 (Autotaxin [1]; read-out: IC50): 20000 to 25000 nM

SMILES: Cc1c(Sc2cccc(C(=O)O)n2)c2c(F)cccc2n1-c1ccn(C)n1
- IC50 (Autotaxin [1]; read-out: IC50): 3000 to 3500 nM

SMILES: Cc1c(Sc2cccc(C(=O)O)n2)c2ccc(Cl)cc2n1-c1cnn(C)c1
- IC50 (Autotaxin [2]): 22 nM
- IC50 (Autotaxin [1]; read-out: IC50): 4 nM
- chromatographic logD [3]: 2.7
- solubility kinetic [4]: 377 µM (≈ 150 µg/mL)
- Papp [5]: 2.3 ×10⁻⁶ cm/s
- IC50 (Autotaxin [6]): < 300 nM

SMILES: Cc1ccc2c(Sc3cccc(C(=O)O)n3)c(C)n(-c3cnn(C)c3)c2c1
- IC50 (Autotaxin [2]): 85 nM
- IC50 (Autotaxin [1]; read-out: IC50): 25 nM

SMILES: Cc1[nH]c2cccc(C)c2c1Sc1cccc(C(=O)O)n1
- IC50 (Autotaxin [1]; read-out: IC50): > 8000 nM

SMILES: Cc1c(Cc2cccc(C(=O)O)n2)c2ccc(Cl)cc2n1-c1cnn(C)c1
- IC50 (Autotaxin [2]): 89 nM
- IC50 (Autotaxin [1]; read-out: IC50): 339 nM

SMILES: Cc1[nH]c2cc(Cl)ccc2c1Sc1cccc(C(=O)O)n1
- IC50 (Autotaxin [2]): 604 nM
- IC50 (Autotaxin [1]; read-out: IC50): 25 nM
- chromatographic logD [3]: 2.19
- solubility kinetic [4]: ≥ 395 µM
- Papp [5]: 1.1 ×10⁻⁶ cm/s

SMILES: COc1ccc2c(Sc3cccc(C(=O)O)n3)c(C)n(-c3cnn(C)c3)c2c1
- IC50 (Autotaxin [2]): 75 nM
- IC50 (Autotaxin [1]; read-out: IC50): 124 nM

SMILES: Cc1c(Cc2cccc(C(=O)O)c2)c2ccccc2n1-c1cnn(C)c1
- IC50 (Autotaxin [1]; read-out: IC50): > 30000 nM

SMILES: Cc1c(Sc2cccc(C(=O)O)c2)c2ccccc2n1-c1ccccc1
- IC50 (Autotaxin [2]): > 30000 nM
- IC50 (Autotaxin [1]; read-out: IC50): > 5000 nM

SMILES: Cc1c(Sc2cccc(C(=O)O)n2)c2ccccc2n1-c1cnn(C)c1
- IC50 (Autotaxin [2]): 5700 nM
- IC50 (Autotaxin [1]; read-out: IC50): 1700 nM
- inhibition (Autotaxin [7]): Active

SMILES: COc1cccc2c1c(Sc1cccc(C(=O)O)n1)c(C)n2-c1cnn(C)c1
- IC50 (Autotaxin [1]; read-out: IC50): > 30000 nM

SMILES: Cc1c(Sc2cccc(C(=O)O)c2)c2ccc(Cl)cc2n1-c1cnn(C)c1
- IC50 (Autotaxin [1]; read-out: IC50): 11 nM
- chromatographic logD [3]: 3.36
- solubility kinetic [4]: 556 µM (≈ 221 µg/mL)
- Papp [5]: 6.4 ×10⁻⁶ cm/s
- IC50 (Autotaxin [6]): < 300 nM

SMILES: Cc1[nH]c2ccccc2c1Sc1cccc(C(=O)O)n1
- IC50 (Autotaxin [1]; read-out: IC50): > 30000 nM

SMILES: Cc1c(Oc2cccc(C(=O)O)c2)c2ccc(Cl)cc2n1-c1cnn(C)c1
- IC50 (Autotaxin [2]): 204 nM
- IC50 (Autotaxin [1]; read-out: IC50): 726 nM

SMILES: Cc1c(Sc2cccc(C(=O)O)c2F)c2ccc(Cl)c(F)c2n1CC(=O)N1CC2(CC2)c2ccccc21
- IC50 (Autotaxin [8]): 2 nM

SMILES: Cc1[nH]c2cc(Cl)ccc2c1Sc1cccc(C(=O)O)c1
- IC50 (Autotaxin [2]): 290 nM
- IC50 (Autotaxin [1]; read-out: IC50): 747 nM

SMILES: Cc1c(Sc2cccc(C(=O)O)n2)c2ccc(Cl)cc2n1C1CCCC1
- IC50 (Autotaxin [2]): 2000 nM
- IC50 (Autotaxin [1]; read-out: IC50): > 2800 nM
- chromatographic logD [3]: 4.05
- solubility kinetic [4]: 336 µM (≈ 130 µg/mL)
- Papp [5]: 29 ×10⁻⁶ cm/s

SMILES: Cc1c(Cc2cccc(C(=O)O)n2)c2ccccc2n1-c1cnn(C)c1
- IC50 (Autotaxin [1]; read-out: IC50): > 30000 nM

SMILES: Cc1c(Cc2cccc(C(=O)O)c2)c2ccc(Cl)cc2n1-c1cnn(C)c1
- IC50 (Autotaxin [2]): 33 nM
- IC50 (Autotaxin [1]; read-out: IC50): 660 nM

SMILES: Cc1c(Oc2cccc(C(=O)O)c2)c2ccccc2n1-c1cnn(C)c1
- IC50 (Autotaxin [1]; read-out: IC50): > 30000 nM

SMILES: Cc1c(Sc2cccc(C(=O)O)c2)c2ccc(Cl)cc2n1C
- IC50 (Autotaxin [2]): 100 nM
- IC50 (Autotaxin [1]; read-out: IC50): 1200 nM
- inhibition (Autotaxin [9]): Active
- IC50 (Autotaxin [8]): > 1000 nM

SMILES: Cc1cccc2c1c(Sc1cccc(C(=O)O)n1)c(C)n2-c1cnn(C)c1
- IC50 (Autotaxin [1]; read-out: IC50): > 10000 nM

SMILES: Cc1c(Sc2cccc(C(=O)O)n2)c2c(Cl)cccc2n1-c1cnn(C)c1
- IC50 (Autotaxin [1]; read-out: IC50): > 30000 nM

SMILES: Cc1[nH]c2cc(F)ccc2c1Sc1cccc(C(=O)O)n1
- IC50 (Autotaxin [1]; read-out: IC50): > 20000 nM

SMILES: Cc1c(Sc2cccc(C(=O)O)n2)c2ccc(Cl)cc2n1-c1ccccc1
- IC50 (Autotaxin [1]; hek293): Nd(Insoluble)
- chromatographic logD [3]: 4.3
- solubility kinetic [4]: 485 µM (≈ 192 µg/mL)
- Papp [5]: 15.5 ×10⁻⁶ cm/s

SMILES: Cc1c(Sc2cccc(C(=O)O)n2)c2ccc(F)cc2n1-c1ccn(C)n1
- IC50 (Autotaxin [2]): 816 nM
- IC50 (Autotaxin [1]; read-out: IC50): 349 nM

SMILES: Cc1c(Sc2cccc(C(=O)O)c2)c2ccc(Cl)cc2n1-c1ccccc1
- IC50 (Autotaxin [2]): 5 nM
- IC50 (Autotaxin [1]; read-out: IC50): 81 nM
- IC50 (Autotaxin [6]): < 300 nM

SMILES: Cc1cc2ccc(Cl)cc2n1-c1cnn(C)c1
- IC50 (Autotaxin [1]; read-out: IC50): > 30000 nM

SMILES: Cc1c(SCCCC(=O)O)c2ccccc2n1-c1cnn(C)c1
- IC50 (Autotaxin [1]; read-out: IC50): > 10000 nM

SMILES: Cc1c(Sc2cccc(C(=O)O)n2)c2ccccc2n1-c1ccccc1
- IC50 (Autotaxin [1]; read-out: IC50): > 30000 nM

SMILES: Cc1c(Sc2cccc(C(=O)O)n2)c2cc(Cl)ccc2n1-c1cnn(C)c1
- IC50 (Autotaxin [1]; read-out: IC50): 258 nM

SMILES: Cc1c(SCCCC(=O)O)c2ccc(Cl)cc2n1-c1cnn(C)c1
- IC50 (Autotaxin [1]; read-out: IC50): > 30000 nM

SMILES: Cc1c(Sc2cccc(C(=O)O)n2)c2ccccc2n1C
- IC50 (Autotaxin [1]; read-out: IC50): > 30000 nM

SMILES: Cc1c(Sc2cccc(C(=O)O)n2)c2ccccc2n1C1CCCC1
- IC50 (Autotaxin [1]; read-out: IC50): > 30000 nM
